Laboratory results: ChEMBL document CHEMBL1123947, “Design, structure-activity, and molecular modeling studies of potent renin inhibitory peptides having N-terminal Nin-For-Trp (Ftr): angiotensinogen congeners modified by P1-P1' Phe-Phe, Sta, Leu psi[CH(OH)CH2]Val or leu psi[CH2NH]Val substitutions” (J Med Chem, 1988)
Numbered stars: 1 amine (or outer) side, 2 acyl side, 3 side chain; on linkers, the order of the positions; unused ones are H or OH. Square brackets hold non-standard residues; d marks the D form. Peptide text beside a SMILES is read from it. * marks the point of attachment. ξ: configuration not given here. Sta(3ξ) = CC(C)C[C@H](N[*:1])C(O)CC(=O)[*:2]; X4 = CC(C)C[C@H](N*)C(O)C[C@H](C(N)=O)C(C)C; X5 = CC(C)C[C@@H](CN[C@H](C(N)=O)C(C)C)N*; X1 = CC(C)CC(N[*:1])C(O)CC(=O)[*:2]; X3 = CC(C)CC(N[*:1])C(O)C(=O)[*:2]; Ile(3ξ) = CCC(C)[C@H](N)C(=O)O; X2 = CC(C)CC(N*)C(O)CC(N)=O; Cbz = O=C(OCc1ccccc1)*; Boc = CC(C)(C)OC(=O)*; For = O=C*

Each compound was assayed against T1, Renin (Homo sapiens, UniProt P00797) (assay: In vitro inhibitory activity against human plasma renin).
T1 sequence (P00797 whole entry): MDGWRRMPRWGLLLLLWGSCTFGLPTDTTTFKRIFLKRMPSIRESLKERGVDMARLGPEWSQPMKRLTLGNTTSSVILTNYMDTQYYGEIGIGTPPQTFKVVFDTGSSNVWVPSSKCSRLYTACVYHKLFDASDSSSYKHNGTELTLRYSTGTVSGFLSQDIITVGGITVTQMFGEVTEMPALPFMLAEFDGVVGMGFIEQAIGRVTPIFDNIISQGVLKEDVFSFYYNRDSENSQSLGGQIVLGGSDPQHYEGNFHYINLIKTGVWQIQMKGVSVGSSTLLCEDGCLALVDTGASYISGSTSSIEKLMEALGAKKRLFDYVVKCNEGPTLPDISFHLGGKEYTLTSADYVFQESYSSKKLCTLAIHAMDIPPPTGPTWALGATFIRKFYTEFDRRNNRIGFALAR
Assay type: cell-free
Procedure, shortened: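 Reconstituted lyophilized human plasma with 0.1% EDTA, plus PMSF and maleate buffer (pH 6.0). Inhibitor added in 1.0% Tween 80/water vehicle. Angiotensin I generated for 90 min at 37 °C and measured by RIA.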
For `CC[C@H](C)[C@H](NC(=O)C(O)C(CC(C)C)NC(=O)[C@H](Cc1c[nH]cn1)NC(=O)[C@H](Cc1ccccc1)NC(=O)[C@@H]1CCCN1C(=O)[C@H](CCCN=C(N)N)NC(=O)[C@H](CCCN=C(N)N)NC(=O)OCc1ccccc1)C(=O)N[C@@H](Cc1c[nH]cn1)C(=O)N[C@@H](CCCCNC(=O)OC(C)(C)C)C(=O)OC` (some centres undefined) (Cbz-RRPFH[X3]IHK(Boc)-OMe), the IC50 was 1 nM.
`CC[C@H](C)[C@H](NC(=O)CC(O)[C@H](CC(C)C)NC(=O)[C@H](Cc1c[nH]cn1)NC(=O)[C@H](Cc1ccccc1)NC(=O)[C@@H]1CCCN1C(=O)[C@@H](Cc1cn(C=O)c2ccccc12)NC(C)=O)C(N)=O` (some centres undefined) was tested, and the IC50 was 14 nM.
Compound `CC[C@H](C)[C@H](NC(=O)CC(O)[C@H](CC(C)C)NC(=O)[C@H](Cc1cnc[nH]1)NC(=O)[C@H](Cc1ccccc1)NC(=O)[C@@H]1CCCN1C(=O)[C@H](Cc1cnc[nH]1)NC(C)=O)C(N)=O` (some centres undefined) (Ac-HPFH[Sta(3ξ)]I-NH2) has an IC50 of 6.8 nM.
In the case of `CC(=O)N[C@@H](Cc1cn(C=O)c2ccccc12)C(=O)N1CCC[C@H]1C(=O)N[C@@H](Cc1ccccc1)C(=O)N[C@@H](Cc1c[nH]cn1)C(=O)N[C@@H](Cc1ccccc1)C(=O)N[C@@H](Cc1ccccc1)C(N)=O` (Ac-W(For)PFHFF-NH2), the IC50 is reported as over 100000 nM.
`CC[C@H](C)[C@H](NC(=O)CC(O)[C@H](CC(C)C)NC(=O)[C@H](Cc1c[nH]cn1)NC(=O)[C@H](Cc1ccccc1)NC(=O)[C@@H]1CCCN1C(=O)[C@H](Cc1c[nH]c2ccccc12)NC(C)=O)C(N)=O` (some centres undefined) (Ac-WPFH[Sta(3ξ)]I-NH2) gave an IC50 of 1.6 nM.
`CC(=O)N[C@@H](Cc1cn(C=O)c2ccccc12)C(=O)N1CCC[C@H]1C(=O)N[C@@H](Cc1ccccc1)C(=O)N[C@@H](Cc1cnc[nH]1)C(=O)NC(CC(C)C)C(O)CC(N)=O` (some centres undefined) (Ac-W(For)PFH-X2) gave an IC50 of 3.8 nM.
With `CC(=O)N[C@H](Cc1c[nH]cn1)C(=O)N1CCC[C@H]1C(=O)N[C@@H](Cc1ccccc1)C(=O)N[C@@H](Cc1ccccc1)C(=O)N[C@H](C(=O)N[C@@H](Cc1cn(C=O)c2ccccc12)C(N)=O)C(C)C` the IC50 was about 100000 nM.
`CC(=O)N[C@H](Cc1cn(C=O)c2ccccc12)C(=O)N1CCC[C@H]1C(=O)N[C@@H](Cc1ccccc1)C(=O)N[C@@H](Cc1cnc[nH]1)C(=O)N[C@@H](Cc1ccccc1)C(=O)N[C@@H](Cc1ccccc1)C(=O)N[C@H](C(=O)N[C@@H](Cc1cn(C=O)c2ccccc12)C(N)=O)C(C)C` showed an IC50 of over 100000 nM.
`CC(=O)N[C@@H](Cc1cn(C=O)c2ccccc12)C(=O)N1CCC[C@H]1C(=O)N[C@@H](Cc1ccccc1)C(=O)N[C@@H](Cc1cnc[nH]1)C(=O)N[C@@H](Cc1ccccc1)C(=O)N[C@@H](Cc1ccccc1)C(=O)N[C@H](C(N)=O)C(C)C` (Ac-W(For)PFHFFV-NH2) gave an IC50 of 2100 nM.
With `CC(=O)N[C@H](Cc1c[nH]c2ccccc12)C(=O)N1CCC[C@H]1C(=O)N[C@@H](Cc1ccccc1)C(=O)N[C@@H](Cc1c[nH]cn1)C(=O)N[C@@H](Cc1ccccc1)C(=O)N[C@@H](Cc1ccccc1)C(=O)N[C@H](C(=O)N[C@@H](Cc1cn(C=O)c2ccccc12)C(N)=O)C(C)C` the IC50 was 5000 nM.
`CC(=O)N[C@@H](Cc1cnc[nH]1)C(=O)N1CCC[C@H]1C(=O)N[C@@H](Cc1ccccc1)C(=O)N[C@@H](Cc1cnc[nH]1)C(=O)N[C@@H](Cc1ccccc1)C(=O)N[C@@H](Cc1ccccc1)C(=O)N[C@H](C(=O)N[C@@H](Cc1cn(C=O)c2ccccc12)C(N)=O)C(C)C` (Ac-HPFHFFVW(For)-NH2) showed an IC50 of 8300 nM.
`CC[C@H](C)[C@H](NC(=O)[C@@H](C[C@H](O)[C@H](CC(C)C)NC(=O)[C@H](Cc1c[nH]cn1)N(C)C(=O)[C@H](Cc1ccccc1)NC(=O)[C@@H]1CCCN1C(=O)OC(C)(C)C)C(C)C)C(=O)NCc1ccccn1` was tested, and the IC50 was 0.11 nM.
For `CC(=O)N[C@@H](Cc1cn(C=O)c2ccccc12)C(=O)N1CCC[C@H]1C(=O)N[C@@H](Cc1ccccc1)C(=O)N[C@@H](Cc1cnc[nH]1)C(=O)N[C@@H](Cc1ccccc1)C(=O)N[C@@H](Cc1ccccc1)C(=O)N[C@H](C(=O)N[C@@H](Cc1cn(C=O)c2ccccc12)C(N)=O)C(C)C`, the IC50 was 500 nM.
`CC(=O)N[C@@H](Cc1c[nH]cn1)C(=O)N[C@@H](Cc1ccccc1)C(=O)N[C@@H](Cc1cn(C=O)c2ccccc12)C(=O)N[C@@H](Cc1ccccc1)C(=O)N[C@@H](Cc1ccccc1)C(=O)N[C@H](C(=O)N[C@@H](Cc1cn(C=O)c2ccccc12)C(N)=O)C(C)C` (Ac-HFW(For)FFVW(For)-NH2) showed an IC50 of over 100000 nM.
`CC[C@H](C)[C@H](NC(=O)CC(O)[C@H](CC(C)C)NC(=O)[C@H](Cc1cnc[nH]1)NC(=O)[C@H](Cc1ccccc1)NC(=O)[C@@H]1CCCN1C(=O)[C@H](Cc1cn(C=O)c2ccccc12)NC(C)=O)C(N)=O` (some centres undefined) showed an IC50 of 0.1 nM.
In the case of `CCC(C)[C@H](NC(=O)CC(O)C(CC(C)C)NC(=O)[C@H](Cc1c[nH]cn1)NC(=O)[C@H](Cc1ccccc1)NC(=O)[C@@H]1CCCN1C=O)C(N)=O` (some centres undefined) (For-PFH[X1][Ile(3ξ)]-NH2), the IC50 is reported as 31 nM.
Work on `CC(=O)N[C@@H](Cc1cn(C=O)c2ccccc12)C(=O)N1CCC[C@H]1C(=O)N[C@@H](Cc1ccccc1)C(=O)N[C@@H](Cc1c[nH]cn1)C(=O)N[C@@H](CC(C)C)C(O)C[C@H](C(N)=O)C(C)C` (some centres undefined) (Ac-W(For)PFH-X4) yielded an IC50 of 0.31 nM.
`CC(=O)N[C@@H](Cc1cn(C=O)c2ccccc12)C(=O)N1CCC[C@H]1C(=O)N[C@@H](Cc1ccccc1)C(=O)N[C@@H](Cc1c[nH]cn1)C(=O)NC(CC(C)C)C(O)CC(=O)N[C@H](C(N)=O)C(C)C` (some centres undefined) (Ac-W(For)PFH[X1]V-NH2) was tested, and the IC50 was 0.53 nM.
In the case of `CC(=O)N[C@@H](Cc1cn(C=O)c2ccccc12)C(=O)N1CCC[C@H]1C(=O)N[C@@H](Cc1ccccc1)C(=O)N[C@@H](Cc1c[nH]cn1)C(=O)N[C@H](CN[C@H](C(N)=O)C(C)C)CC(C)C` (Ac-W(For)PFH-X5), the IC50 is reported as 21 nM.
With `CC[C@H](C)[C@H](NC(=O)[C@@H](NC[C@H](CC(C)C)NC(=O)[C@H](Cc1c[nH]cn1)NC(=O)[C@H](Cc1ccccc1)NC(=O)[C@@H]1CCCN1C(=O)[C@H](Cc1c[nH]cn1)NC(=O)[C@@H]1CCCN1)C(C)C)C(=O)N[C@@H](Cc1c[nH]cn1)C(=O)N[C@@H](CCCCN)C(=O)O` the IC50 was 10 nM.
`CC(=O)N[C@@H](Cc1cn(C=O)c2ccccc12)C(=O)NCC(=O)N[C@@H](Cc1ccccc1)C(=O)N[C@@H](Cc1cnc[nH]1)C(=O)N[C@@H](Cc1ccccc1)C(=O)N[C@@H](Cc1ccccc1)C(=O)N[C@H](C(=O)N[C@@H](Cc1cn(C=O)c2ccccc12)C(N)=O)C(C)C` (Ac-W(For)GFHFFVW(For)-NH2) showed an IC50 of over 100000 nM.
In the case of `CC(=O)N[C@@H](Cc1cn(C=O)c2ccccc12)C(=O)N1CCC[C@H]1C(=O)N[C@@H](Cc1ccccc1)C(=O)N[C@@H](Cc1cnc[nH]1)C(=O)NC(CC(C)C)C(O)CC(=O)N[C@H](C(=O)N[C@@H](Cc1cn(C=O)c2ccccc12)C(N)=O)C(C)C` (some centres undefined) (Ac-W(For)PFH[X1]VW(For)-NH2), the IC50 is reported as 0.38 nM.

These compounds were tested against Renin (Sus scrofa) (assay: In vitro inhibitory activity towards porcine kidney renin).
`CC(C)CC(NC(=O)[C@H](Cc1c[nH]cn1)NC(=O)[C@H](Cc1ccccc1)NC(=O)[C@@H]1CCCN1)C(O)CC(=O)N[C@@H](CC(C)C)C(=O)N[C@@H](Cc1ccccc1)C(N)=O` (some centres undefined) (H-PFH[X1]LF-NH2) showed an IC50 of 200 nM.
For `CC(C)CC(NC(=O)[C@@H](N)Cc1cnc[nH]1)C(O)CC(=O)N[C@@H](CC(C)C)C(=O)N[C@@H](Cc1ccccc1)C(N)=O` (some centres undefined), the IC50 was 370000 nM.
